# Screening results: PubChem, The Scripps Research Institute Molecular Screening Center
# An excerpt weighted towards active compounds, which were near 1.8% of everything screened.
# CHRM5 agonist: human M5 muscarinic receptor agonists, primary screen, CHO-K1 cells, Fluo-8 calcium fluorescence. activation, % at 3 µM. CHO-K1 hM5 cells; 0% DMSO wells, 100% maximal acetylcholine response. actives 0.19% (n = 360,000). Muscarinic acetylcholine receptor M5 (Homo sapiens), P08912;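 active = activation above the run's mean over test compounds plus 3 SD, cut at about 23% in these data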;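 note: signal is peak over basal fluorescence ratio across the kinetic read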
# Target sequence (P08912 whole entry, looked up): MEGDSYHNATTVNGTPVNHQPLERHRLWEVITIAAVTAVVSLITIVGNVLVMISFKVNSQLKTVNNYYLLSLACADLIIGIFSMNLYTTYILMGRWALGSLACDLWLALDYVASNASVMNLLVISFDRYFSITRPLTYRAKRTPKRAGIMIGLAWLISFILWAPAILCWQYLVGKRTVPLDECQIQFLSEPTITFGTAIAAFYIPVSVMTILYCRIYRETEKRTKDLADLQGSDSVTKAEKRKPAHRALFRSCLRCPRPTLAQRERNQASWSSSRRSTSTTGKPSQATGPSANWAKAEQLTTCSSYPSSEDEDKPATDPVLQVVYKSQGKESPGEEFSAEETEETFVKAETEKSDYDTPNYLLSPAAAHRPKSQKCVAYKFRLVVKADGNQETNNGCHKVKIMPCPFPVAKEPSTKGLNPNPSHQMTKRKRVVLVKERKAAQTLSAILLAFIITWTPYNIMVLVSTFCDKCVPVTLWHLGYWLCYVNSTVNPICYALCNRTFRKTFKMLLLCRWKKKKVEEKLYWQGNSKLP
# M4 ag: human M4 muscarinic receptor agonists, primary screen, CHO-K1 cells, Fluo-8 calcium fluorescence. CHO-K1 hM4/Gqi5; vehicle 0%, full acetylcholine response 100%. activation, % at 3 µM. actives 0.14% (n = 360,000);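 active = activation above the run mean over all test wells plus 3 SD, cut at about 32% in these data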;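 note: peak over basal fluorescence ratio per well then scaled between controls; 0% = DMSO wells and 100% = acetylcholine at EC100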
# M4 PAM: human M4 muscarinic receptor positive allosteric modulators, primary screen, CHO-K1 cells, Fluo-8 calcium fluorescence; Muscarinic acetylcholine receptor M4 (Homo sapiens), P08173; CHO-K1 hM4/Gqi5, ACh EC20; 0% = ACh EC20, 100% = maximal ACh; activation, % at 3 µM; actives 0.4% (n = 360,000); AID 624126, 2012;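 active = activation above its plate's cutoff, the mean activation of sample wells plus 3 SD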
# M5 PAM: human M5 muscarinic receptor positive allosteric modulators, primary screen, CHO-K1 cells, Fluo-8 calcium fluorescence; Muscarinic acetylcholine receptor M5 (Homo sapiens), P08912; CHO-K1 hM5, ACh EC20 PAM; 0% = ACh EC20, 100% = ACh EC100; activation, % at 3 µM; actives 0.3% (n = 360,000); AID 624038, 2012;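 active = activation above the run cutoff, the mean activation of all test compounds plus 3 SD, cut at about 18% in these data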
#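 Replicates: One well per compound, no replicates | System: Human M5 receptor in CHO-K1 cells | Benchmarks: Low control EC20 acetylcholine (0%), high control EC100 acetylcholine (100%) | Probe or stimulus: Acetylcholine, EC20 level | Times: Fluo-8 loading 80 min at 37 °C plus 30 min room temperature | Signal: Intracellular calcium via Fluo-8 fluorescence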
# M5 antag: human M5 muscarinic receptor antagonists, primary screen, CHO cells, Fluo-8 calcium fluorescence; CHO-hM5 cells, ACh EC80; AID 624040, 2012; inhibition, % at 3 µM; actives 0.59% (n = 360,000); Muscarinic acetylcholine receptor M5 (Homo sapiens), P08912;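 active = inhibition above a per-plate cutoff, the mean of that plate's test compounds plus 3 SD, cut at about 27% in these data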;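 note: 0% = acetylcholine EC80 with DMSO and 100% = DMSO without agonist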
# CHRM4 antagonist: human M4 muscarinic receptor antagonists, primary screen, CHO cells, Fluo-8 calcium fluorescence; Muscarinic acetylcholine receptor M4 (Homo sapiens), P08173; CHO-hM4 cells, ACh EC80; inhibition, % at 3 µM; actives 0.73% (n = 360,000); AID 624125, 2012;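 active = inhibition above its plate's cutoff, the mean inhibition of sample wells plus 3 SD, cut at about 27% in these data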;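 note: 0% = acetylcholine EC80 with DMSO and 100% = DMSO without agonist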
# Numbers without * were called inactive.
SMILES,CHRM5 agonist,M4 ag,M4 PAM,M5 PAM,M5 antag,CHRM4 antagonist
CC(=O)Nc1ccc2c(c1)OCCOCCOc1cc(NC(C)=O)ccc1OCCO2,4.0,5.2,13.3,11.6,-8.4,27.0*
COc1ccc(NC(=O)c2cc(-c3cc(F)ccc3OCC3CCCO3)n[nH]2)cc1OC (stereo unspecified),0.8,11.7,-9.5,-8.7,8.4,6.6
CC(C)(C)S(=O)N1Cc2cc(CO)cc(CCO)c2[C@@H]1CCO (stereo partly specified),-1.0,0.2,0.9,5.8,-2.4,-5.5
CCOC(=O)/C(C#N)=C\c1cc(OC)c(OC)cc1[N+](=O)[O-],-0.6,-0.3,1.4,-1.1,-5.7,4.6
COc1cc(C(=O)OCC(=O)N2CCCC2=O)cc(OC)c1C,5.6,1.0,8.7,0.2,-3.7,-6.5
CC(C)CCN(C(=O)CCSc1ccc(F)cc1)c1c(N)n(Cc2ccccc2)c(=O)[nH]c1=O,4.9,0.5,10.0,3.4,-2.2,-11.0
Cc1cccc(NC(=S)NC(=O)CCc2ccccc2)c1,-5.8,-1.8,-1.7,-1.6,-3.5,-0.7
O=C(NNc1c2ccccc2nc2ccccc12)c1ccccc1O,-2.2,16.8,-11.4,-16.5,34.0*,-0.5
CNc1sc(C(=O)c2ccc(F)cc2)c(N)c1-c1nc2ccccc2s1,-0.3,3.4,14.9,-5.3,19.4,32.3*
OC(c1ccc(F)cc1)c1nc(-c2cc3ccccc3o2)cs1 (stereo unspecified),14.5,61.0*,-10.3,-15.1,6.8,20.2
COc1ccc2[nH]c(=O)c(CNC3CCCCC3)cc2c1,1.9,2.2,22.9*,23.4*,-1.3,-21.7
FC(F)(F)Sc1ccc(NC(=S)NCc2ccccc2)cc1,1.9,12.6,-10.9,-21.7,28.4*,16.3
Cc1ccc(S(=O)(=O)N(C)C)cc1NC(=O)C(C)N(C)Cc1sccc1C (stereo unspecified),-3.3,6.3,-14.8,-11.3,29.8*,11.5
COCCCNc1nc(N)c([N+](=O)[O-])c(Nc2cc(OC)ccc2OC)n1,36.2*,11.2,2.1,8.3,5.2,-16.9
Cc1cccc(CN(Nc2ccccc2)c2ccccc2)n1,-2.6,-2.5,-0.5,-4.9,-12.2,-20.6
O=C(Nc1cccnc1)c1ccc(-c2ccccc2)cc1,-1.3,5.3,-9.6,-9.0,3.9,4.3
CCOC(=O)C1CCN(C(C)=C2C(=O)c3ccccc3C2=O)CC1,3.5,-1.2,17.0*,3.9,-1.9,7.3
Cn1cc(CN2CCCCC2C(=O)Nc2ccc(-n3cccn3)cc2)cn1 (stereo unspecified),-6.7,0.3,-0.3,-6.6,27.3*,1.2
CCOC(=O)Cn1nc(C)n(-c2cccc(Cl)c2)c1=O,5.6,2.7,23.7,18.9*,-5.2,-11.6
CC(C)NCCCCOc1ccc(Br)cc1Cl,-5.5,4.7,5.4,5.3,-3.6,-0.9
c1ccc2c(c1)CCCc1cc(NCCN3CCOCC3)nnc1-2,-1.1,1.5,-7.4,-3.5,0.6,33.6*
CCCCNc1c(-c2ccc(OC)c(Sc3ccc(OC)cc3)c2)nc2ccccn12,-3.4,17.5,-7.8,-31.5,26.9*,39.1*
Cc1cc(C)c(CN2CCN(C(=O)Cn3ccc(N)nc3=O)CC2)c(C)c1,-6.4,0.7,13.2,-2.4,5.6,-9.0
CCCc1cc(C(=O)OC)c2ccccc2n1,-1.1,0.2,-7.9,4.8,-2.6,7.8
CN1CCN(C2=Cc3ccccc3Sc3cc(F)c(F)cc32)CC1,-12.4,3.8,-16.6,-42.8,22.2,16.8
SMILES,CHRM5 agonist,M4 ag,M4 PAM,M5 PAM,M5 antag,CHRM4 antagonist
CCCCCCCCCCCCCCCC[N+](C)(C)CCl,-10.7,2.3,-10.2,-44.7,29.5*,35.4*
Cc1cccc(N2CCN(C(=O)Cn3nc(C)n4cccc4c3=O)CC2C)c1 (stereo unspecified),4.1,12.2,-4.4,-7.9,6.8,-1.5
CCN(CC)C(=O)c1[nH]cnc1C(=O)NCC(=O)OCc1ccccc1,3.1,24.0,-12.4,-29.0,26.9*,23.8
Nn1cc(-c2ccccc2)nc1SCC(=O)Nc1ccc(S(N)(=O)=O)cc1,-2.8,-0.2,4.8,-2.6,4.8,3.1
COc1ccc(CCNC(=O)CCc2nnc(Cc3ccc4c(c3)OCO4)o2)c(OC)c1,-2.0,0.2,-5.8,-7.3,19.5,10.6
OCC1(Cc2ccccc2)CCN(Cc2ccc(-c3ccco3)cc2)CC1,-14.5,2.2,-20.1,-8.5,12.2,30.1*
Cc1cc(=O)oc2cc(O)cc(OCc3ccccc3)c12,1.8,10.9,-1.6,-23.3,-5.4,-16.4
Cc1ccc2nc(SCC(=O)O)nc(C)c2c1,-0.1,0.9,18.8*,4.5,-3.5,-1.3
Cc1cccc(CN2[C@H](CO)C=CS2(=O)=O)c1,4.1,-0.4,-0.1,5.1,-10.2,1.4
CC(=O)NNc1nc(-c2ccc(C)cc2)cs1,-3.2,0.0,-0.8,-1.0,2.2,6.9
CC(=NNC(=O)c1ccncc1)c1ccc2ccccc2c1O,194.1*,56.5*,-12.7,-47.6,18.6,10.7
CCCCNc1c(CCc2ccccc2)nc2nc(C)cc(C)n12,2.3,0.2,-3.5,-5.1,0.5,4.9
O=C(O)Cc1ccc2ccc3ccccc3c2c1,3.3,2.4,5.6,19.2*,-16.7,-11.5
NC(=O)c1ccnc2c(O)cccc12,0.8,2.5,9.2,-2.4,-1.4,2.4
COc1cccc(CNC(=O)CCNS(=O)(=O)c2ccc3[nH]c(=O)oc3c2)c1,-3.2,-0.5,16.4*,6.0,-3.6,-4.2
